# Assay results published in ChEMBL document CHEMBL2176913, “Haloarene derivatives of carbamazepine with reduced bioactivation liabilities: 2-monohalo and 2,8-dihalo derivatives” (J Med Chem, 2012).
# Assays:
# [1] = system: Hepatocyte; test: Drug metabolism in Wistar rat hepatocytes assessed as ratio of O-sulfonate II metabolite level to parent compound level at 50 uM incubated for 6 hrs by HPLC and LC-MS/Ms method; assay type: ADME, cell-based
# In short: (§1)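 Hepatocytes freshly isolated from male rat liver by two-step collagenase perfusion; only cells with ≥80% viability (trypan blue) were used. Cells at 2 × 10^6 cells/mL were shaken at 37 °C for 6 h with substrate at 50 μM, added in methanol (1% final volume). Reactions were stopped with acetonitrile. Metabolites were identified against authentic standards and by ESI LC–MS. Ratios are metabolite:parent compound.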
# [2] = system: Hepatocyte; test: Drug metabolism in Wistar rat hepatocytes assessed as ratio of O-sulfonate I metabolite level to parent compound level at 50 uM incubated for 6 hrs by HPLC and LC-MS/Ms method; assay type: ADME, cell-based; in short: as §1
# [3] = system: Hepatocyte; test: Stability in Wistar rat hepatocytes assessed as 10,11-epoxide N-glucuronide metabolite formation at 100 uM incubated for 6 hrs by HPLC and LC-MS/Ms method; assay type: ADME, cell-based
# In short: (§2)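 Male rat hepatocytes were isolated by collagenase perfusion (≥80% viable) and suspended at 2 × 10^6 cells/mL. They were incubated 6 h at 37 °C with substrate at typically 50–1000 μM, added in methanol (1% final volume); one analogue was tested only at 50 and 200 μM, added in acetonitrile. The reaction was stopped with acetonitrile, and the supernatant was concentrated and analysed by HPLC-UV and ESI LC–MS.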
# [4] = system: Hepatocyte; test: Stability in Wistar rat hepatocytes assessed as metabolite formation at >200 uM incubated for 6 hrs by HPLC and LC-MS/Ms method; assay type: ADME, cell-based; in short: as §2
# [5] = system: Hepatocyte; test: Drug metabolism in Wistar rat hepatocytes assessed as ratio of N-glucuronide metabolite level to parent compound level at 50 uM incubated for 6 hrs by HPLC and LC-MS/Ms method; assay type: ADME, cell-based; in short: as §1
# [6] = system: Hepatocyte; test: Drug metabolism in Wistar rat hepatocytes assessed as ratio of 10,11-epoxide metabolite level to parent compound level at 50 uM incubated for 6 hrs by HPLC and LC-MS/Ms method; assay type: ADME, cell-based; in short: as §1
# [7] = system: Hepatocyte; test: Stability in Wistar rat hepatocytes assessed as 10,11-epoxide N-glucuronide metabolite formation at 200 uM incubated for 6 hrs by HPLC and LC-MS/Ms method; assay type: ADME, cell-based; in short: as §2
# [8] = system: Hepatocyte; test: Drug metabolism in Wistar rat hepatocytes assessed as ratio of epoxide N-glucuronide metabolite level to parent compound level at 50 uM incubated for 6 hrs by HPLC and LC-MS/Ms method; assay type: ADME, cell-based; in short: as §1
# [9] = system: Liver microsomes; test: Stability in human liver microsomes assessed as oxidative defluorination at 50 uM incubated for 60 mins by HPLC and LC-MS/Ms method; assay type: ADME, Microsome; details: 1 h
# In short: (§3)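 Pooled human liver microsomes (150 donors, both sexes), 1 mg/mL protein, with substrate at 50 μM and NADPH at 1 mM. Incubated in 0.1 M potassium phosphate, pH 7.4, for 60 min at 37 °C; controls lacked NADPH. The reaction was stopped with ice-cold acetonitrile, and the supernatant was dried, reconstituted in methanol/water and analysed by HPLC-UV and ESI LC–MS (4000 Qtrap).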
# [10] = system: Liver microsomes; test: Stability in human liver microsomes assessed as dioxygenated metabolite formation at 50 uM incubated for 60 mins by HPLC and LC-MS/Ms method; assay type: ADME, Microsome; details: 1 h; in short: as §3
# [11] = system: Liver microsomes; test: Stability in human liver microsomes assessed as diol formation at 50 uM incubated for 60 mins by HPLC and LC-MS/Ms method; assay type: ADME, Microsome; details: 1 h; in short: as §3
# [12] = system: Liver microsomes; test: Drug metabolism in human liver microsomes assessed as 10,11 epoxidation level at 50 uM incubated for 60 mins by HPLC and LC-MS/Ms method; assay type: ADME, Microsome; details: 1 h; in short: as §3
# [13] = Drug metabolism in human liver microsomes assessed as compound turnover at 50 uM incubated for 60 mins by HPLC and LC-MS/Ms method; assay type: ADME, Microsome; details: read-out: Drug metabolism; in short: as §3
# [14] = system: Hepatocyte; test: Stability in Wistar rat hepatocytes assessed as 10,11-epoxide N-glucuronide metabolite formation at 500 uM incubated for 6 hrs by HPLC and LC-MS/Ms method; assay type: ADME, cell-based; in short: as §2
# [15] = system: Hepatocyte; test: Stability in Wistar rat hepatocytes assessed as 10,11-epoxide N-glucuronide metabolite formation at 1 mM incubated for 6 hrs by HPLC and LC-MS/Ms method; assay type: ADME, cell-based; details: 1000 µM; in short: as §2
# [16] = system: Hepatocyte; test: Drug metabolism in Wistar rat hepatocytes assessed as GSH adduct formation at 50 uM incubated for 6 hrs by HPLC and LC-MS/Ms method; assay type: ADME, cell-based; in short: as §1
Structure (SMILES),Stability [1],Stability [2],Stability [3],Stability [4],Ratio [5],Ratio [6],Stability [7],Ratio [8],Stability [9],Stability [10],Stability [11],Drug metabolism [12],"metabolised at 1 h, 50 µM [13]",Stability [14],Ratio [1],Stability [15],Drug metabolism [16],Ratio [2]
NC(=O)N1c2ccccc2C=Cc2cc(Br)ccc21,Stable,Stable,–,–,–,–,–,–,–,–,–,–,–,–,–,–,–,–
NC(=O)N1c2ccc(Br)cc2C=Cc2cc(Br)ccc21,Stable,Stable,Stable,Stable,0.27,0.19,–,–,–,–,–,–,–,–,–,–,–,–
NC(=O)N1c2ccc(F)cc2C=Cc2cc(F)ccc21,Stable,Stable,–,Stable,0.18,0.07,–,0.02,Stable,Stable,Stable,Active,1%,Stable,–,–,–,–
NC(=O)N1c2ccccc2C=Cc2cc(F)ccc21,–,Stable,–,Stable,0.784,0.28,Stable,0.15,–,–,–,–,–,–,0.41,–,–,–

# The next lines start with the values.
Stability [1],Stability [2],Stability [3],Stability [4],Ratio [5],Ratio [6],Stability [7],Ratio [8],Stability [9],Stability [10],Stability [11],Drug metabolism [12],"metabolised at 1 h, 50 µM [13]",Stability [14],Ratio [1],Stability [15],Drug metabolism [16],Ratio [2],Structure (SMILES)
Stable,Stable,–,Stable,0.22,0.14,Stable,0.21,–,–,–,–,–,–,–,–,–,–,NC(=O)N1c2ccc(Cl)cc2C=Cc2cc(Cl)ccc21
Stable,Stable,–,Stable,2.04,0.21,–,0.11,–,–,–,–,–,Stable,–,–,–,–,NC(=O)N1c2ccccc2C=Cc2cc(Cl)ccc21
–,–,–,Stable,0.63,0.52,–,0.24,–,Stable,Stable,Active,1%,–,0.32,Stable,Active,0.08,NC(=O)N1c2ccccc2C=Cc2ccccc21 [CARBAMAZEPINE]
